SENP8 block-1: inhibitors of human SENP8 protease. Q96LD8. AID 2540. purified SENP8, Z-RLRGG-aminoluciferin cleavage, luminescence. inhibition, % at 10 µM. actives 1.2% (n = 330,000); in the data active = inhibition above about 50%
UBC13 polyUb: blocks human UBC13 polyubiquitin chain formation | P61088 | TR-FRET | inhibition, % at 20 µM | actives 0.47% (n = 330,000) | AID 485273; in the data active = inhibition above about 45%, passing the limit was not always enough
Target sequence (P61088 whole entry, looked up): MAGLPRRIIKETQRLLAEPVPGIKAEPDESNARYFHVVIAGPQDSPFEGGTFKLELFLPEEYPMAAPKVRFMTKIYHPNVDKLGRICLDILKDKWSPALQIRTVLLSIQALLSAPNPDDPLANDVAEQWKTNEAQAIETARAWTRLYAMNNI
SENP8 block-2: inhibitors of human SENP8 protease | actives 0.64% (n = 360,000) | Q96LD8 | recombinant SENP8, Nedd8 substrate fluorescence | inhibition, % at 20 µM; in the data active = inhibition mostly above about 40%, no sharp cut-off; inactive = mostly below about 27%
SENP6 block: inhibitors of human SENP6 protease; Q9GZR1; Recombinant SENP6 catalytic domain, aminoluciferin luminescence; actives 1.8% (n = 330,000); inhibition, % at 10 µM; AID 2599;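 active = inhibition above about 50% at the single tested dose, limit read from the data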
Apaf-1 inh: inhibitors of human Apaf-1 apoptosome; O14727; reconstituted apoptosome caspase-3 activity, DEVD-Rh110 fluorescence; inhibition, % at 20 µM; actives 0.71% (n = 330,000); AID 489030; active = inhibition of at least 40% at 20 µM
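Assay system – apoptosome proteins · Medium – Hepes buffer, pH 7.5 · Also added – cytochrome c with DEVD-Rh110 · Timing – 30 min compound preincubation, 50 min activation, room temperature · Detection – Rh110 fluorescence, excitation 480 nm, emission 540 nm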
SENP7 block: blocks the human protease SENP7 | Q9BQF6 | recombinant SENP7, Z-RLRGG-aminoluciferin luminescence, 40 min | actives 1.5% (n = 330,000) | AID 434973 | inhibition, % at 5 µM;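 active = inhibition above about 50% at the single test dose, limit read from the data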
SENP8 confirm: human SENP8 inhibition, confirmed. Recombinant SENP8, Z-RLRGG-aminoluciferin luminescence, 60 min. shares compounds with SENP7 block. inhibition, % at 12.5 µM. AID 488912. actives 40% (n = 6,200);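 active = mean inhibition across replicates above about 50%, limit read from the data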
SENP6 conf: confirmation of human SENP6 protease inhibitors. shares compounds with SENP7 block. actives 58% (n = 6,200). recombinant SENP6, Z-RLRGG-aminoluciferin luminescence. AID 488915. inhibition, % at 12.5 µM
SENP7 confirm: confirmation of human SENP7 protease inhibitors; shares compounds with SENP7 block; actives 69% (n = 6,200); inhibition, % at 12.5 µM; recombinant SENP7, Z-RLRGG-aminoluciferin luminescence, 40 min
Casp3 select: caspase-3 inhibition (SENP selectivity assay); shares compounds with SENP7 block; purified caspase-3, Z-DEVD-aminoluciferin luminescence, 60 min; inhibition, % at 12.5 µM; actives 60% (n = 6,200);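 active = mean inhibition above about 50%, limit read from the data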
Target sequence (P42574 28-227 limits assumed): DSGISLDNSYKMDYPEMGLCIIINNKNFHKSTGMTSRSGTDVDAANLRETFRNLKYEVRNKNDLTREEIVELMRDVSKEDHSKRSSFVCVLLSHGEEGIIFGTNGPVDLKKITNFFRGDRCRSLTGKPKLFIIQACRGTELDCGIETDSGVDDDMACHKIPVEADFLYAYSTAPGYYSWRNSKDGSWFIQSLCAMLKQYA
SENP luc ctr: luminescence interference (SENP counter-screen); AID 488919; shares compounds with SENP7 block; actives 39% (n = 6,200); Pre-incubated SENP8/Z-RLRGG-aminoluciferin, luciferase luminescence interference; inhibition, % at 12.5 µM;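 active = mean inhibition above about 50% when retested at one dose, limit read from the data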
Each line names hits and unclear results; the compound was inactive in the other large screens (follow-up assays come after a bar, where shown). The list is not random: actives were taken first. Their share in the collection is about 3%.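 Rule for the calls, unless noted: active = mean inhibition above about 50% in the one-dose retest (limit read from the data); inactive = the rest.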

CC1CN(C(=O)c2ccc(CNS(=O)(=O)c3cccc(Cl)c3)cc2)CC(C)O1 (centres undefined)	none
O=C(/C=C/c1ccco1)Nc1ccccc1C(=O)O	SENP8 block-1 88, SENP6 block 93, SENP7 block 83 | SENP8 confirm 93 | SENP6 conf 94 | SENP7 confirm 101 | Casp3 select 97 | SENP luc ctr 93
CCc1nnc(NC(=O)CC(=O)Nc2ccccc2C(=O)O)s1	SENP6 block 78, SENP7 block 55 | SENP8 confirm 68 | SENP6 conf 63 | SENP7 confirm 89 | Casp3 select 88 | SENP luc ctr 71
Oc1c(/C=N/Nc2cccc3cccnc23)ccc2ccccc12	SENP6 block 52.4 | SENP8 confirm inactive | SENP6 conf inactive | SENP7 confirm inactive | Casp3 select inactive | SENP luc ctr inactive
CCCc1ccc(OCc2ccc(C(=O)NN)o2)c(OC)c1	none
CCOC(=O)c1nn(-c2ccccc2)c(=O)c2c(NC(C)=O)scc12	none
Cc1cc(C)cc(C(=O)Nc2ccncc2)c1	none
Cc1[nH]n(-c2ccc(Cl)cc2)c(=O)c1C(=O)c1ccccc1	none
N#Cc1cccnc1N1CCN(C(=O)c2cccs2)CC1	none (no result: SENP8 block-1, UBC13 polyUb, SENP6 block, Apaf-1 inh, SENP7 block)
Cc1nc2sc(-c3ccccc3)cc2c(=O)[nH]1	SENP8 block-1 76, SENP6 block 86 | SENP8 confirm inactive | SENP6 conf 82 | SENP7 confirm 98 | Casp3 select 92 | SENP luc ctr inactive
Cc1ccc(-c2nc(Nc3ccccc3)n[nH]2)cc1	SENP6 block 51, SENP7 block 51 | SENP8 confirm inactive | SENP6 conf inactive | SENP7 confirm 73 | Casp3 select inactive | SENP luc ctr inactive
CC(C)S(=O)(=O)c1csc(C(=O)Nc2ccc(F)cc2)c1N	SENP8 block-1 92, SENP6 block 98, SENP7 block 98 | SENP8 confirm 96 | SENP6 conf 97 | SENP7 confirm 102 | Casp3 select 97 | SENP luc ctr 87
CSc1ccc(CNC(=O)Cn2nc(C)c3c(C)n(-c4ccc(C)cc4)nc3c2=O)cc1	none
COc1ccc(-c2ccc(SC)nn2)cc1	SENP8 block-1 94, SENP6 block 95, SENP7 block 100 | SENP8 confirm 98 | SENP6 conf 99 | SENP7 confirm 102 | Casp3 select 98 | SENP luc ctr 80
CCn1c(NC(=O)C(C)C)c(-c2ccccc2)c(=O)c2ccccc21	none
COc1ccc(CCC(=O)Nc2ccc(S(=O)(=O)N3CCOCC3)cc2)cc1OC	none (no result: SENP8 block-1, UBC13 polyUb, SENP6 block, Apaf-1 inh, SENP7 block)
N/C(=N\OC(=O)c1ccccc1Cl)c1cccc([N+](=O)[O-])c1	SENP8 block-1 66.6, SENP6 block 74.7, SENP7 block 89.5 | SENP8 confirm 59.3 | SENP6 conf 60.2 | SENP7 confirm 91.1 | Casp3 select 59.4 | SENP luc ctr 81.0
COC(=O)C1=C(C)NC(C)=C(C(=O)OCC2CCCO2)C1c1cccc(Br)c1 (centres undefined)	none
Cc1nnc(SCC(=O)NC(=O)NCCC(C)C)s1	none
O=[N+]([O-])c1cccc(-c2nnc(-c3ccc4c(c3)OCO4)o2)c1	SENP7 block 65 | SENP8 confirm inactive | SENP6 conf inactive | SENP7 confirm inactive | Casp3 select inactive | SENP luc ctr inactive
